Assay results as given in PMC4493896 (Journal of Medicinal Chemistry, 2015).
Values belong to the compound of their own block, whether it stands above or below them.

Tests used:
[1] = tested on: CREB-mediated gene transcription; assay: CREB Renilla luciferase; format: cell-based; settings: HEK 293T cells
[2] = tested on: A549, MCF-7, MDA-MB-231, MDA-MB-468 cells; assay: MTT assay, statements across the cancer cell line panel; format: cell-based; settings: 72 h
Method in brief: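 Cells in DMEM with nonessential amino acids and 10% FBS (37 °C, 5% CO2) attached overnight, then took test compound at a range of concentrations up to 100 μM for 72 h. MTT (0.5 mg/mL in complete medium) was added for 3 h at 37 °C, formazan dissolved in DMSO, A570 read. Growth = 100×(At−A0)/(Ac−A0), with time-0 and medium-treated controls.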

cancer and normal cells = settings: same assay conditions; cited from earlier work
Nurr1/NR4A2 mRNA = assay: qRT-PCR of endogenous CREB target gene in HEK 293T cells; format: cell-based; settings: forskolin 10 μM

Compound: Cl.NCCCOc1cc2ccccc2cc1C(=O)NCCCOc1cc2ccccc2cc1C(=O)Nc1ccc(Cl)cc1 [Compound 3b, 3-(3-Aminopropoxy)-N-(3-((3-((4-chlorophenyl)carbamoyl)naphthalen-2-yl)oxy)propyl)-2-naphthamide Hydrochloride]
decrease of CREB inhibition activity in comparison to 3a [1]: about 2 fold

Compound: Cl.O=C(NCCCOc1cc2ccccc2cc1C(=O)Nc1ccc(Cl)cc1O)c1cc2ccccc2cc1OCCCN1CCOCC1 [Compound 3e, N-(4-Chloro-2-hydroxyphenyl)-3-(3-(3-(3-morpholinopropoxy)-2-naphthamido)propoxy)-2-naphthamide Hydrochloride]
growth inhibition activity in the other three cancer cell lines ([2]; A549, MCF-7, MDA-MB-231, MTT): no activity

GI50 ([2]; read-out: GI50 values, range over all four cancer cell lines): 10.2 to 82.7 µM
Compound: O=C(NCCCOc1cc2ccccc2cc1C(=O)Nc1ccc(Cl)cc1O)c1cc2ccccc2cc1OCCCO [Compound 3g, N-(4-Chloro-2-hydroxyphenyl)-3-(3-(3-(3-hydroxypropoxy)-2-naphthamido)propoxy)-2-naphthamide]

Compound: COc1cccc2c1C(=O)c1c(O)c3c(c(O)c1C2=O)C[C@@](O)(C(=O)CO)C[C@@H]3O[C@H]1C[C@H](N)[C@H](O)[C@H](C)O1 [doxorubicin]
differential toxicity between cancer and normal cells (cancer and normal cells): did not show differential toxicity

Compound: C=C[C@@]1(C)CC(=O)[C@]2(O)[C@@]3(C)[C@@H](O)CCC(C)(C)[C@@H]3[C@H](O)[C@H](OC(C)=O)[C@@]2(C)O1 [forskolin]
stimulation of Nurr1/NR4A2 level (Nurr1/NR4A2 mRNA): ~31 fold
